Reference: ChEMBL document CHEMBL1124839, “5-Hydroxytryptamine (5-HT3) receptor antagonists. 3. Ortho-substituted phenylureas” (J Med Chem, 1990)

Target: Serotonin 3 (5-HT3) receptor (Rattus norvegicus) (UniProt P35563+Q9JJ16)
Assay: In vivo 5-hydroxytryptamine 3 receptor (5-HT 3 receptor) antagonistic activity expressed as ability to inhibit Bezold-Jarich reflex evoked by 5-HT in rats
Type: functional, organism-based
Summary of the method: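 Male rats (260-290 g) anesthetized with urethane (1.25 g/kg ip), with blood pressure and heart rate recorded. A submaximal 5-HT dose (6 µg/kg iv) was given repeatedly, and the heart-rate change was quantified. Compound was given iv before 5-HT. ID50 is the dose reducing the 5-HT-evoked response to 50% of the control response.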

SMILES | ID50 [µg/kg]
CN1C2CCC1CC(NC(=O)Nc1ccccc1S(=O)(=O)N(C)C)C2 (configuration not stated) | 2.2
COc1ccccc1NC(=O)NC1CC2CCC(C1)N2C (configuration not stated) | 2.5
CCCCOc1ccccc1NC(=O)NC1CC2CCC(C1)N2C (configuration not stated) | 8.3
CSc1ccccc1NC(=O)NC1CC2CCC(C1)N2C (configuration not stated) | 12.7
CC(C)Oc1ccccc1NC(=O)NC1CC2CCC(C1)N2C (configuration not stated) | 4.2
CCCOc1ccccc1NC(=O)NC1CC2CCC(C1)N2C (configuration not stated) | 9.8
CCOc1ccccc1NC(=O)NC1CC2CCC(C1)N2C (configuration not stated) | 3.1
CN1C2CCC1CC(NC(=O)Nc1ccccc1O)C2 (configuration not stated) | 11.6
CN1C2CCC1CC(NC(=O)Nc1ccccc1Oc1ccccc1)C2 (configuration not stated) | 5.4
C=CCOc1ccccc1NC(=O)NC1CC2CCC(C1)N2C (configuration not stated) | 2.6
CN(C)C(=O)c1ccccc1NC(=O)NC1CC2CCC(C1)N2C (configuration not stated) | > 10
COc1ccc(O)cc1NC(=O)NC1CC2CCC(C1)N2C (configuration not stated) | > 10
COCc1ccccc1NC(=O)NC1CC2CCC(C1)N2C (configuration not stated) | 13.4
CCOC(=O)c1ccccc1NC(=O)NC1CC2CCC(C1)N2C (configuration not stated) | 5.2
COc1ccc([N+](=O)[O-])cc1NC(=O)NC1CC2CCC(C1)N2C (configuration not stated) | > 10
CCC(C)Oc1ccccc1NC(=O)NC1CC2CCC(C1)N2C (configuration not stated) | 2.7
COc1ccc(F)cc1NC(=O)NC1CC2CCC(C1)N2C (configuration not stated) | 7
COc1ccc(OC)c(NC(=O)NC2CC3CCC(C2)N3C)c1 (configuration not stated) | > 10
COc1ccc(C)cc1NC(=O)NC1CC2CCC(C1)N2C (configuration not stated) | > 10
COc1ccc(NC(=O)NC2CC3CCC(C2)N3C)c(OC)c1 (configuration not stated) | > 10
COc1ccccc1NC(=O)NC1CC2CCCC(C1)N2C (stereo in doubt; 6c) | 7.5
CN1C2CCC1CC(NC(=O)Nc1ccccc1OCc1ccccc1)C2 (configuration not stated) | 5.2
COc1ccccc1NC(=O)OC1CC2CCC(C1)N2C (configuration not stated) | 2.4
CN1C2CCC1CC(NC(=O)Nc1ccccc1OC(C)(C)C)C2 (configuration not stated) | > 10
COc1cc(F)ccc1NC(=O)NC1CC2CCC(C1)N2C (configuration not stated) | > 10
COc1ccccc1NC(=O)NC1CC2CCCC(C1)N2C (stereo in doubt; 11c) | > 100
COC(=O)c1ccccc1NC(=O)NC1CC2CCC(C1)N2C (configuration not stated) | 2.1
